The list is not random: actives were taken first. Their share in the collection is about 2.3%.
T cell modulator: modulates CD8 T cell binding to vesicles; actives 0.068% (n = 330,000); 2C CD8+ T cell-vesicle binding, flow cytometry; stronger effect = lower value; AID 2052; response (vesicle binding), % at 7 µM;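 active means response, share of CD8 T cells binding vesicles, and their 90th percentile fluorescence all below set limits, cut at about 80% in these data, passing the limit was not always enough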;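 further: values below 100% mean blocked vesicle binding to the CD8+ T cells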
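Incubation: binding step 1.5 h, 37 °C, antibody labelling 20 min, ice; system: murine 2C transgenic CD8+ T lymphocytes; technique: cytometric PE anti-B7-1 and Alexa647 anti-CD8 signals after 1% paraformaldehyde fixation; also added: QL9-charged Drosophila Ld/ICAM-1/B7-1 vesicles; control set: naked versus QL9-loaded vesicles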
p-CIP stab down: p/CIP protein destabilization; actives 0.01% (n = 290,000); AID 1984; decrease of EGFP signal, % at 10 µM; F442A p/CIP-EGFP cells, EGFP fluorescence, 16 h;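 active means EGFP signal decrease of at least 30% at 10 µM or well 3 SD below plate mean, unless failing retest; inactive means the rest, including hits failing retest or dose response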
GPR7 antag: blocks human GPR7 receptor signaling; AID 1861; inhibition, % at 4.4 µM; GPR7-expressing cells, fluorescence antagonist assay; actives 1.1% (n = 290,000); P48145; in the data active means inhibition above about 16%, passing the limit was not always enough;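 further: cells stimulated with the agonist NPW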
Pemphigus Ab inh: inhibitors of pemphigus antibody binding to human desmoglein-3; binding (percent of control), % at 10 µM; P32926; actives 0.48% (n = 310,000); DSG3-coupled beads, scFv-anti-DSG3-GFP binding, flow cytometry; stronger effect = lower value; AID 588358;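 active means binding more than 3 SD below its plate's average and above zero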;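 further: hits lower antibody fragment binding to DSG3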
CHT block: inhibits the human high affinity choline transporter; Q9GZV3; B-score at 10 µM; actives 0.86% (n = 310,000); AID 488975; CHT-expressing cells, membrane potential dye, choline response; stronger effect = lower value;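 active means B-score over 3 SD under the library average, and starting fluorescence ratio not unusually high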;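 further: choline stimulus applied at its EC90 after an EC20 pre-addition; B-score computed on integrated fluorescence ratio after choline addition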
CHT allo act: allosteric activators of human choline transporter CHT | Q9GZV3 | CHT-expressing cells, membrane potential dye, choline EC20; stronger effect = higher value; LV-AA mutant CHT in HEK293 cells | B-score at 10 µM | actives 0.49% (n = 310,000) | AID 488977;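 active means initial fluorescence not abnormally high and integrated response B-score, plate-corrected, over 3 SD above library mean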
CHT act confirm: confirmation of human choline transporter (CHT) activators | shares compounds with CHT allo act | CHT-expressing cells, membrane potential dye fluorescence (FDSS); % of choline EC20–EC90 response window; HEK293 expressing CHT LV-AA mutant; choline added at its EC20 | activation, % at 10 µM | actives 91% (n = 2,500);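 active means primary screen active, with duplicate mean activation above negative control mean plus 3 SD, cut at about 11% in these data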
HEK293 MP dye: activity in parental HEK293 cells lacking CHT; shares compounds with CHT allo act; membrane potential dye fluorescence (FDSS); measured after EC20 choline addition; ratio readout change at 10 µM, hits read low; actives 62% (n = 2,500);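 active means duplicate-averaged ratio beyond 3 SD from buffer wells, up or down, though filed actives are nearly all decreases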
Large screens that a line does not name were inactive (follow-up assays come after a bar, where shown).

COc1ccc(NC(=O)C(c2ccccc2)N2CCN(c3ccccn3)CC2)cc1Cl (centres undefined)	CHT allo act 7.9 | CHT act confirm 22 | HEK293 MP dye inactive
COc1cc(/C=N/NC(=O)C(=O)/C=C2\NC3(CCCC3)Cc3ccccc32)ccc1O	none (no result: Pemphigus Ab inh)
COc1ccc(C(=O)C[n+]2ccc3c(c2)nc(-c2ccccc2)n3C)cc1	none
CCN1CCN(c2cc(C)c3cc(NC(=O)c4cccc(OC)c4)ccc3n2)CC1	none
FC(F)(F)c1nc2nc(Cl)c(Cl)nc2[nH]1	none (no result: T cell modulator, p-CIP stab down, GPR7 antag, CHT block, CHT allo act)
COc1ccc(Cn2cnc3c(N)c(C)c(C)cc32)cc1	none
Cc1sc2ncnc(N3CCC(C(=O)N4CC(C)SC4=Nc4ccc(Cl)cc4)CC3)c2c1C (centres undefined)	none (no result: T cell modulator, p-CIP stab down, GPR7 antag, CHT block, CHT allo act)
N=c1c2c(n(Cc3ccc(F)cc3)c3c1CCC3)CCCC2	none
CSC1SCC2C(=O)N(C)C(C(C)C)C(=O)OCC(NC(=O)c3cnc4ccccc4n3)C(=O)NC(C)C(=O)N(C)C1C(=O)N(C)C(C(C)C)C(=O)OCC(NC(=O)c1cnc3ccccc3n1)C(=O)NC(C)C(=O)N2C (centres undefined)	none (no result: T cell modulator, p-CIP stab down, GPR7 antag, CHT block, CHT allo act)
CC(C)(C)C(=O)NCCCc1nc2ccccc2n1CCCOc1ccc(Cl)cc1	CHT allo act 12 | CHT act confirm inactive | HEK293 MP dye inactive
CCc1ccc(C(=O)NC(=S)NCc2cccnc2)cc1	none
CN1CCN(c2c(F)cc3c(=O)c(C(=O)O)cn4c3c2SCC4)CC1	CHT allo act 9.9 | CHT act confirm 23.4 | HEK293 MP dye -69.3
O=[N+]([O-])c1cccc(CON=Cc2cc(Cl)ccc2O)c1	none (no result: T cell modulator, p-CIP stab down, GPR7 antag, CHT block, CHT allo act)
CN(C)c1ccc(-c2n(C)c3ccccc3[n+]2C)cc1	CHT allo act 8.3 | CHT act confirm 64 | HEK293 MP dye -51
CC1CCCCC1NC(=O)CSc1nnc(C(F)(F)F)n1C (centres undefined)	none (no result: T cell modulator, p-CIP stab down, GPR7 antag, CHT block, CHT allo act)
CCC[n+]1c(C)sc2c3c(ccc21)CCCC3	CHT allo act 11 (no result: Pemphigus Ab inh) | CHT act confirm 82 | HEK293 MP dye -69
O=C1c2ccc(-c3ccc(F)cc3OCc3ccccc3)cc2S(=O)(=O)c2cccc(C(=O)N3CCCC3)c21	none (no result: p-CIP stab down, GPR7 antag, CHT block, CHT allo act)
O=C(O)C1(P(=O)(c2ccc(Cl)cc2)c2ccc(Cl)cc2)CC1	none
O=C(Nc1ccn(CCCN2CCN(Cc3ccc(F)cc3)CC2)c(=O)n1)OCc1ccccc1	none (no result: T cell modulator, p-CIP stab down, GPR7 antag, CHT block, CHT allo act)
CN1CCCC(n2nc(Cc3ccc(Cl)cc3)c3ccccc3c2=O)CC1 (centres undefined)	none (no result: p-CIP stab down, GPR7 antag) | CHT act confirm 44.0 | HEK293 MP dye -30.4
COC(=O)C1CCN(C(=O)C2CC(=O)N(c3ccc(C)c(Cl)c3)C2)CC1 (centres undefined)	none (no result: T cell modulator, p-CIP stab down, GPR7 antag, CHT block, CHT allo act)
Cc1cccc(Cn2c(SCCN3CCCCC3)nc3c2c(=O)[nH]c(=O)n3C)c1	CHT allo act 9 (no result: GPR7 antag) | CHT act confirm 61 | HEK293 MP dye -62
COc1ccc(-c2noc(CCC(=O)NC3CCCCCC3)n2)cc1	none (no result: Pemphigus Ab inh)
CCN(CC)CCCNC(=O)c1cc2c(=O)n(C)c3ccccc3c2n1C	CHT allo act 6.72 | CHT act confirm 49.1 | HEK293 MP dye -23.2
O=[N+]([O-])c1cccc(/C=N/Nc2nccnc2Cl)c1	CHT allo act 6.2 | CHT act confirm 41 | HEK293 MP dye -37
CCc1ccc(CNC(=O)C2CCC(=O)N(CCc3ccc(Cl)cc3)C2)nc1 (centres undefined)	none
Cn1c(-c2ccccn2)[n+](C)c2ccccc21	none | CHT act confirm 44 | HEK293 MP dye -37
C[C@H]1CN([C@@H](C)CO)C(=O)CCCn2nncc2CO[C@@H]1CN(C)C(=O)c1ccncc1	none (no result: T cell modulator, p-CIP stab down, GPR7 antag, CHT block, CHT allo act)
CN(C)CCNC(=O)c1cc2c(=O)n(C)c3ccccc3c2n1C	none | CHT act confirm 41.8 | HEK293 MP dye -33.2
Cn1c(=O)[nH]c(=O)c2c1nc(SCCN1CCCCC1)n2CCCc1ccccc1	none | CHT act confirm 53 | HEK293 MP dye -54
Cc1ccc(-n2c(SCCN)nnc2-c2cccc(C)c2)cc1	none | CHT act confirm 17.4 | HEK293 MP dye inactive
COc1ccc2c(c1)c(C(=O)CN1CCCCC1)c(C)n2C	none (no result: p-CIP stab down, GPR7 antag) | CHT act confirm 44 | HEK293 MP dye -51
